Laboratory results as given in ChEMBL document CHEMBL1140898, “Targeting the fatty acid biosynthesis enzyme, beta-ketoacyl-acyl carrier protein synthase III (PfKASIII), in the identification of novel antimalarial agents” (J Med Chem, 2009).

Experiments:
[1] = Inhibition of Plasmodium falciparum KAS3 expressed in Escherichia coli assessed as transfer of [1-14C]acetyl-CoA to [1-14C]acetyl-ACP
Procedure, shortened: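 Recombinant 6xHIS-tagged P. falciparum KASIII and 6xHIS-ACP expressed in E. coli and purified. Radiometric filter assay of [1-14C]-acetyl-CoA transfer to ACP, 25 min at 37 °C, quenched with 10% TCA. Product captured on P81 cellulose filters, washed with TCA and counted by scintillation. […] IC50 by variable-slope nonlinear regression, curves accepted at R2 >0.80.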

[2] = test system: Plasmodium falciparum; experiment: Antimalarial activity against […] by [3H]hypoxanthine uptake; type: functional, organism-based
[3] = test system: Plasmodium falciparum; experiment: Antimalarial activity against […] by [3H]hypoxanthine uptake; type: functional, organism-based
[4] = test system: Plasmodium falciparum; experiment: Antimalarial activity against Plasmodium falciparum TM91C235 by [3H]hypoxanthine uptake; type: functional, organism-based
[5] = Cytotoxicity against mouse J774.G8 cells after 72 hrs by MTS assay; type: cell-based
Procedure, shortened: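 Murine J774 macrophage subclone G8 grown in DMEM with 10% fetal calf serum, 2 mM L-glutamine, 50 μg/mL gentamicin, 5% CO2, 37 °C. Seeded at 1 × 10^4 cells/well and left 24 h. Compound dilutions in medium or vehicle added, then 72 h exposure. MTS tetrazolium added for 1–2 h at 37 °C, OD read at 490 nm. Vehicle control values subtracted.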

[6] = Therapeutic index, ratio of IC50 for mice (Mus musculus) J774.G8 cells to IC50 for chloroquine-resistant Plasmodium falciparum W2; conditions: J774.G8 cells versus Plasmodium falciparum W2

SMILES	IC50 [1] [µM]	IC50 [2] [µM]	IC50 [3] [µM]	IC50 [4] [µM]	IC50 [5] [µM]	selectivity ratio [6]
Oc1ccccc1SSc1ccccc1O	1.9	15	14.9	–	–	–
O=[N+]([O-])c1c(Cl)sc(Cl)c1S(=O)(=O)Nc1ccc(C(F)(F)F)cc1	0.28	16.4	15.4	–	–	–
Nc1ccc(S(=O)(=O)c2cc(O)ccc2O)cc1	63.8	3.6	0.79	5.3	> 1890	> 472
Cc1ccc(S(=O)(=O)c2ccccc2)cc1	158	68.9	35.7	112	134	1.9
Cc1cc(O)c(O)c(S(=O)(=O)c2ccc(N)cc2)c1	27.2	23.6	19.7	3.4	27.6	1.2
Cc1ccc(S(=O)(=O)c2cc(O)ccc2O)cc1	193	64.3	37.8	60.5	> 1890	> 29.6
Cc1ccc(S(=O)(=O)c2ccc3ccccc3c2)cc1	53.7	> 230	> 230	> 230	> 1770	–
c1ccc(SSc2ccccc2)cc1	0.65	6.7	5	–	124	12.4
O=C(O)c1ccc(NS(=O)(=O)c2ccccc2)cc1O	5	> 12.7	> 12.7	–	> 2540	–
Oc1ccc2ccccc2c1SSc1c(O)ccc2ccccc12	0.13	6.6	7.2	–	> 1430	> 204
Clc1ccc(SSSc2ccc(Cl)cc2)cc1	0.63	2.1	2.5	–	–	–
Oc1ccc(Cl)cc1SSSc1cc(Cl)ccc1O	0.53	1.4	2.3	–	–	–
O=S(=O)(Nc1cccc(Cl)c1)c1ccccc1	195	> 49.9	> 49.9	–	31.3	< 0.62
O=S(=O)(Nc1ccc(C(F)(F)F)cc1)c1cc(Cl)sc1Cl	2.2	> 49.9	> 49.9	–	–	–
C/C=C/CCCCCCCC(=O)NS(=O)(=O)c1ccc(N)cc1	> 1000	> 49.9	> 49.9	–	–	–
Oc1ccc(S)cc1Cl	2.8	4.7	5.2	–	–	–
Oc1ccc(Sc2ccc(O)cc2O)c(O)c1	10.8	> 49.9	> 49.9	–	–	–
O=S(=O)(c1ccc(O)cc1)c1cc(Cl)ccc1O	115	45.7	38.6	80.8	107	2.3
Nc1ncc(S(=O)(=O)c2ccc(NO)cc2)s1	22	> 55.3	0.3	> 55.3	–	–
CCOC(=O)c1cnccc1C	4.9	> 49.9	> 49.9	–	–	–
CC(CN)CCC(C)(O)C(N)=O (stereo unspecified)	0.24	14.6	24.7	–	–	–
C/C(=C/C(=O)OC(C)c1ccccc1)OP1(=O)OC(C)C(C)O1 (stereo unspecified)	25.8	> 49.9	20.4	–	–	–

SMILES	IC50 [1] [µM]	IC50 [2] [µM]	IC50 [3] [µM]	IC50 [4] [µM]	IC50 [5] [µM]	selectivity ratio [6]
COc1ccc(C(=O)CSS(=O)(=O)c2ccccc2)cc1	1.5	22.5	22.5	–	–	–
Cc1cccc(C)c1/C=C/S(=O)(=O)c1ccccc1	448	> 50.1	> 50.1	–	706	< 14
CC(C)(C)S(=O)(=O)CC(=O)c1ccc(Cl)cc1Cl	62.9	84.1	45.3	> 204	> 1620	> 19.3
CCCCS(=O)(=O)CCOC(=O)c1ccc([N+](=O)[O-])cc1	0.32	> 41.2	> 41.2	–	33.6	< 0.83
O=S(=O)(c1cccc(S(=O)(=O)c2cc(O)ccc2O)c1)c1cc(O)ccc1O	38.2	7.1	26	4.5	> 1180	> 169
C/C(=C/c1ccccc1)S(=O)(=O)c1ccccc1	165	> 50.1	28	–	205	< 4.1
Nc1ccc(S(=O)(=O)c2cc(O)c3ccccc3c2O)c(Cl)c1	0.13	5.5	0.01	–	–	–
CC(C)c1ccc(S(=O)(=O)c2ccc(C(C)C)cc2)cc1	22.5	23.5	18.5	32.7	7.3	0.3
Cc1ccc(S/C=C/S(=O)(=O)Cc2ccccc2)cc1	0.52	5.8	3	–	0.85	0.15
O=[N+]([O-])c1cc(S(=O)(=O)Nc2cc(C(F)(F)F)cc(C(F)(F)F)c2)sc1Nc1cc(C(F)(F)F)cc(C(F)(F)F)c1	5.2	11.4	10.3	–	–	–
O=c1ss/c(=N\c2ccccc2)n1-c1ccccc1	0.5	8	8	–	–	–
Cc1ccc(SSSc2ccc(C)cc2)cc1	1.4	1.4	1.5	–	–	–
Cc1ccc(S(=O)(=O)c2cc(O)c3ccccc3c2O)cc1	0.38	3.2	3.6	–	> 3180	> 1060
Oc1ccc(Cl)cc1SSc1cc(Cl)ccc1O	0.14	12	12.4	–	–	–
Oc1c(Cl)cc(SSc2cc(Cl)c(O)c(Cl)c2Cl)c(Cl)c1Cl	0.24	5.5	3.9	–	–	–
O=C(CN1CCN(c2ccc(CO)c(Br)c2)CC1)c1ccc([N+](=O)[O-])o1	3.2	8.9	8.9	–	–	–
NC1CCC(S(=O)(=O)c2cc(O)c3ccccc3c2O)CC1 (stereo unspecified)	0.44	20.4	3.9	–	105	5.3
CC(=O)Nc1ccc(S(=O)(=O)c2ccc(NC(=O)c3ccccc3O)cc2)cc1	48.1	20.7	29.2	31.7	> 1620	> 77
Nc1nc(O)c2cc(S(=O)(=O)c3ccc4ccccc4c3)ccc2n1	18.3	1.2	0.43	1.4	> 2850	> 2850
Oc1ccc(Cl)cc1Sc1cc(Cl)ccc1O [FENTICLOR]	3.1	21.5	20.5	–	–	–
COc1ncnc(NS(=O)(=O)c2ccc(N)cc2)c1OC [SULFADOXINE]	> 1000	6.1	0.04	–	> 1610	> 269
C=C/C(C)=C/[C@@]1(C)SC(=O)C(C)=C1O [THIOLACTOMYCIN]	> 330	50	50	–	–	–
